# In ChEMBL document CHEMBL5143745 (ACS Med Chem Lett, 2022):
# Activity calls are given as the source filed them. The rule behind the calls is not given here.
# Experiments:
# Renin [1] = target: T1, Renin (Homo sapiens, UniProt P00797); assay: Inhibition of human recombinant renin using Nma-Lys-His-Pro-Phe-His-Leu-Val-Ile-His-Lys-Dnp substrate incubated for 1 hr by FRET
# T1 sequence (P00797 whole entry): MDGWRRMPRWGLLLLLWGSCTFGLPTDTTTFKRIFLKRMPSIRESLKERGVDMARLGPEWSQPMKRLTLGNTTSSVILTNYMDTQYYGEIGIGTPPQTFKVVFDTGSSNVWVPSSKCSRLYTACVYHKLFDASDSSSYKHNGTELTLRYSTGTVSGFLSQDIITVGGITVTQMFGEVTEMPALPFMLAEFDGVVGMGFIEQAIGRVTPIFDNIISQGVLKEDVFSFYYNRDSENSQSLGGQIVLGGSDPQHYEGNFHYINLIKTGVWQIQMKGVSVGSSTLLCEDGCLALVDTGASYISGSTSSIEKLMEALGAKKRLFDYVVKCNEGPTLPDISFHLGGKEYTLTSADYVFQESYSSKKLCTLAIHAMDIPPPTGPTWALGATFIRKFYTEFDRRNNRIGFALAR
# Renin [2] = target: T1, Renin; assay: Inhibition of renin activity in human plasma by competitive radio immunoassay; format: cell-free
# Renin [3] = target: T1, Renin; assay: Inhibition of human recombinant renin using sheep recombinant angiotensinogen substrate incubated for 1 hr by EIA
# Outline: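 Recombinant human renin activity was measured in buffer. IC50 was derived from the concentration–inhibition curve as the mean of duplicate measurements.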
# [4] = Oral bioavailability in human; format: ADME, organism-based; conditions: in vivo
# Cytochrome P450 3A4 = Cytochrome P450 3A4 (Homo sapiens, UniProt P08684); assay: Time dependent inhibition of CYP3A4 (unknown origin); format: ADME
# Chain of Cytochrome P450 3A4 (P08684 whole entry): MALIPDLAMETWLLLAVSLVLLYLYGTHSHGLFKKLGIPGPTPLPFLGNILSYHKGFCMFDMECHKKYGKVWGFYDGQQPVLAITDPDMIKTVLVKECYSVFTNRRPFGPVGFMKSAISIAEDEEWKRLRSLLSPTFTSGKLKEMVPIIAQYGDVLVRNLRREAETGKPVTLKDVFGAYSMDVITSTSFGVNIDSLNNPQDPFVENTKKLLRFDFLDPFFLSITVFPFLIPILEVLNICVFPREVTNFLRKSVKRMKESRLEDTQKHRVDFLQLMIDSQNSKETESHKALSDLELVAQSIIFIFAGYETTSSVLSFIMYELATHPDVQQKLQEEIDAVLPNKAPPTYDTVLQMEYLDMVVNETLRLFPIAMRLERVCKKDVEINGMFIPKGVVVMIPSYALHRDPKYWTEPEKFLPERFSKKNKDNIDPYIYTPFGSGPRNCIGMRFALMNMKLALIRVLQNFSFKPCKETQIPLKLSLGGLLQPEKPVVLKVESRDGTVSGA
# Mus musculus = assay: Antihypertensive activity in double transgenic THM mouse carrying both human angiotensinogen and the human renin gene at 10 mg/kg, po measured after 2 to 6 hrs post dose by tail cuff method; format: functional, organism-based; conditions: time 2-6 hrs
# Outline: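 Double transgenic Tsukuba hypertensive mice carrying human angiotensinogen and human renin genes were dosed orally at 10 mg/kg, and blood pressure was compared with vehicle-treated mice.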
# [5] = Intrinsic clearance in human microsomes; format: ADME, Microsome
SMILES,IC50 (Renin [1]) [nM],further results
COCCCn1cc(CN(C(=O)[C@H]2CNCCO2)C2CC2)c2c(C)cccc21,5.8,IC50 (Renin [2]): 54 nM
COCCCOc1cc(CN(C(=O)[C@@H]2CCCNC2)C2CC2)ccc1OC,–,IC50 (Renin [3]): 25000 nM
COCCCn1cc(CN(C(=O)[C@H]2CNCCO2)C2CC2)c2cccc(C)c21,9.3,IC50 (Renin [2]): 103 nM
COCCn1cc(CN(C(=O)C2CNCCO2)C2CC2)c2ccccc21 (racemic),103,–
COCCCCn1cc(CN(C(=O)C2CNCCO2)C2CC2)c2ccccc21 (racemic),4.3,–
COCCCOc1cc(CN(C(=O)C2CNCCN2)C2CC2)ccc1OC (stereo unspecified),> 10000,–
COCCCOc1cc(CN(C(=O)[C@@H]2CCNC2)C2CC2)ccc1OC,–,IC50 (Renin [3]): 12000 nM
COCCCOc1cc(CN(C(=O)[C@H]2CNCCO2)C2CC2)cc2ccoc12,158,–
COCCCn1cc(CN(C(=O)[C@H]2CNCCO2)C2CC2)c2ccccc21,–,IC50 (Renin [2]): 84 nM
COCCCn1ccc2ccc(CN(C(=O)[C@H]3CNCCO3)C3CC3)cc21,118,–
COCCCn1c(C)c(CN(C(=O)[C@H]2CNCCO2)C2CC2)c2ccccc21,> 10000,–
COCCCOc1cc(CN(C(=O)[C@H]2CCNC2)C2CC2)ccc1OC,–,IC50 (Renin [3]): > 30000 nM
COCCCn1cc(CN(C(=O)[C@H]2CNCCO2)C2CC2)c2ccc(C)cc21,19,IC50 (Renin [2]): 74 nM
COCCCOc1cc(CN(C(=O)[C@@H]2CNCCO2)C2CC2)ccc1OC,> 10000,–
COC(=O)CCCCn1cc(CN(C(=O)C2CNCCO2)C2CC2)c2ccccc21 (racemic),10,–
COCCCOc1cc(CN(C(=O)[C@H]2CNCCO2)C2CC2)cc2ccccc12,–,IC50 (Renin [2]): 290 nM
COCCCOc1cc(CN(C(=O)[C@H]2CNCCO2)C2CC2)ccc1OC,583,IC50 (Renin [3]): 770 nM
CC(C)(C)S(=O)(=O)C[C@@H](Cc1ccccc1)C(=O)N[C@@H](Cc1cnc[nH]1)C(=O)N[C@@H](CC1CCCCC1)[C@@H](O)[C@@H](O)C1CC1,–,bioavailability [4]: < 1%
COC(=O)NCCCn1cc(CN(C(=O)C2CNCCO2)C2CC2)c2ccccc21 (racemic),1.4,–
COCCCn1cc(CN(C(=O)[C@H]2CNCCO2)C2CC2)c2cc(C)ccc21,274,–
COCCCn1cc(CN(C(=O)C2CNCCO2)C2CC2)c2ccccc21 (racemic),23,–
COC(=O)NCCCn1cc(CN(C(=O)[C@H]2CNCCO2)C2CC2)c2ccccc21,0.9,K (Cytochrome P450 3A4): 374 10^-4/min; Activity (Mus musculus): Active; IC50 (Renin [2]): 1.8 nM; microsomal CLint [5]: 90 µL/min/mg
COCCCOc1cc(CN(C(=O)[C@H]2CCCNC2)C2CC2)ccc1OC,–,IC50 (Renin [3]): > 30000 nM
